Assay [1] concerns HCT-116. Description: Tested for percentage inhibition of HCT116 cell growth after 24 hr at 0.1 uM. The assay is classed as functional. As to conditions: Homo sapiens, HCT-116, 24 h; values are per cent of control. A digest of the protocol: (§1)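 HCT116 cells grown in DMEM with 2 mM L-glutamine, penicillin/streptomycin, nonessential amino acids, 10% heat-inactivated FBS, 37 °C, 5% CO2. Seeded at 500 cells/well, 72 h later refed with serum-containing medium plus DMSO vehicle or agent. CellTiter96 read-out at 24, 48 or 72 h of treatment, expressed as % of DMSO-treated cells. Mean ± SEM, n = 3-5. Student's t-test, significance p < 0.05.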

In assay [2] the test system is HCT-116. Description: Tested for percentage inhibition of HCT116 cell growth after 48 hr at 100 uM, (p<0.05). In kind it is functional. As to conditions: Homo sapiens, HCT-116, 48 h; values are per cent of control. Put shortly:
as §1

In assay [3] the test system is HCT-116. Description: Tested for percentage inhibition of HCT116 cell growth after 48 hr at 10 uM. As to conditions: Homo sapiens, HCT-116, 48 h; values are per cent of control. In kind it is functional. Put shortly:
as §1

In assay [4] the test system is HCT-116. Description: Tested for percentage inhibition of HCT116 cell growth after 48 hr at 1 uM. The assay is classed as functional. As to conditions: Homo sapiens, HCT-116, 48 h; values are per cent of control. Put shortly:
as §1

The test system of assay [5] is HCT-116. Description: Tested for percentage inhibition of HCT116 cell growth after 72 hr at 0.1 uM, (p<0.05). The following applies: Homo sapiens, HCT-116, 72 h; values are per cent of control. The assay is classed as functional. A digest of the protocol: as §1
For assay [6], the system named is HCT-116. Description: Tested for percentage inhibition of HCT116 cell growth after 72 hr at 100 uM, (p<0.05). In kind it is functional. As to conditions: Homo sapiens, HCT-116, 72 h; values are per cent of control. A digest of the protocol: as §1
The subject of assay [7] is HCT-116. Description: Tested for percentage inhibition of HCT116 cell growth after 24 hr at 1 uM. The assay is classed as functional. The following applies: Homo sapiens, HCT-116, 24 h; values are per cent of control. A digest of the protocol: as §1
Assay [8] has as its system HCT-116. Description: Tested for HCT116 cell growth as percentage of control after 72 hr at 1 uM. As to conditions: Homo sapiens, HCT-116, 72 h.
In assay [9] the test system is HCT-116. Description: Tested for HCT116 cell growth as percentage of control after 72 hr at 10 uM. The following applies: Homo sapiens, HCT-116, 72 h.
For assay [10], the system named is HCT-116. Description: Tested for HCT116 cell growth as percentage of control after 24 hr at 10 uM. As to conditions: Homo sapiens, HCT-116, 24 h.
The subject of assay [11] is HCT-116. Description: Tested for HCT116 cell growth as percentage of control after 24 hr at 100 uM. The following applies: Homo sapiens, HCT-116, 24 h.
Assay [12] concerns HCT-116. Description: Tested for HCT116 cell growth as percentage of control after 48 hr at 0.1 uM. The following applies: Homo sapiens, HCT-116, 48 h.
In assay [13] the test system is HCT-116. Description: Tested for percentage inhibition of HCT116 cell growth after 72 hr at 0.1 uM. In kind it is functional. As to conditions: Homo sapiens, HCT-116, 72 h; values are per cent of control. A digest of the protocol: as §1
Assay [14] concerns HCT-116. Description: Tested for HCT116 cell growth as percentage of control after 24 hr at 10 uM. The following applies: Homo sapiens, HCT-116, 24 h. This is another data set of the same source.
For assay [15], the system named is HCT-116. Description: Tested for HCT116 cell growth as percentage of control after 48 hr at 100 uM, (p<0.005). As to conditions: Homo sapiens, HCT-116, 48 h.

SMILES strings stand for the structures.

As for `Nc1nc(O)c2sc3[nH]cnc3c2n1`, the growth, % of control at 0.1 µM in assay [1] was determined as 98.7%; in [5], 107%; in assay [12], 96.8%. In addition, the growth, % of control at 100 µM came out at 77% in [2], 76.1% in [6] and 75.8% in [11]. Also, the growth (% of control) at 10 µM turned out to be 85% in assay [3], 99.5% in assay [9] and 93.2% in [10]. Further, the growth, % of control at 1 µM in [4] was found to be 95.9%; in [7], 96.7%; in [8], 117%.
For `Nc1ncnc2c1sc1nc[nH]c12`, the growth, % of control at 0.1 µM in [1] was 96.1%; in assay [13], 101%; in assay [12], 105%. Besides, the growth (% of control) at 10 µM in assay [3] was found to be 105%; in [9], 93.8%; in assay [14], 105%. Further, the growth, % of control at 1 µM worked out at 98.3% in assay [4], 107% in assay [7] and 96.1% in [8]. The growth, % of control at 100 µM in assay [6] was 51.5%; in assay [11] it was 82%; in assay [15], 71.5%.
